Measured values as given in ChEMBL document CHEMBL5724801, “EUbOPEN Chemogenomics Library - Multiplex” (2024).
“And” between values parts separate entries of the source, which are not always exact repeats. Equal values may be shown once.

Tested on: Fibroblast
Experiment: Multiplex assay against human fibroblast
Assay type: toxicity, cell-based
Procedure, shortened: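 Live cells were stained at seeding with Hoechst33342, BioTracker Green Microtubule Cytoskeleton Dye, MitoTracker Red and Annexin V Alexa Fluor 680, then imaged on a CQ1 microscope at 37°C and 5% CO2 after compound addition. CellPathfinder machine-learning gating split cells into Hoechst high-intensity objects or normal cells. Normal cells were split into healthy, pyknosed or fragmented nuclei, and pyknosed cells into mitotic or apoptotic. Tubulin, mitochondrial-mass and membrane-permeability phenotypes are per cents of healthy-nucleus cells.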

[1] = 12 h, 1 µM, compound concentration 1 uM
[2] = 12 h, 10 µM, compound concentration 10 uM
[3] = 24 h, 1 µM, compound concentration 1 uM
[4] = 24 h, 10 µM, compound concentration 10 uM
[5] = 48 h, 1 µM, compound concentration 1 uM
[6] = 48 h, 10 µM, compound concentration 10 uM

`CN1CC[C@@]23CCCC[C@@H]2[C@@H]1Cc1ccc(O)cc13.O=C(O)C(O)C(O)C(=O)O` was tested, and the “Population Apoptotic (%)” value [1] was 6.98% and 13.16%, the “Population Fragmented Nuclei (%)” value [1] was 5.26% and 4.9% and the “Population Healthy Nuclei (%)” value [1] was 69.59% and 79.59%. For the same molecule, the “Population Hoechst High Intensity Objects (%)” value [1] was 0%, the “Population Membrane Permeable-Phenotype (%)” value [1] was 1.68% and 2.05% and the “Population Mitochondria Different-Phenotype (%)” value [1] was 8.4% and 8.21%. The “Population Mitotic Cells (%)” value [1] was 93.02% and 86.84%, the “Population Normal (%)” value [1] was 100% and the “Population Pyknosed Nuclei (%)” value [1] was 25.15% and 15.51%. For the same molecule, the “Population Tubulin-Different-Phenotype (%)” value [1] was 15.97% and 20.51%, the “Total Cell Count” value [1] was 171 and 245 and the “Population Apoptotic (%)” value [2] was 8.2% and 12.82%. For the same molecule, the “Population Fragmented Nuclei (%)” value [2] was 8.77% and 7.24%, the “Population Healthy Nuclei (%)” value [2] was 64.47% and 79.31% and the “Population Hoechst High Intensity Objects (%)” value [2] was 0%. The “Population Membrane Permeable-Phenotype (%)” value [2] was 2.72% and 2.17%, the “Population Mitochondria Different-Phenotype (%)” value [2] was 6.12% and 5.65% and the “Population Mitotic Cells (%)” value [2] was 91.8% and 87.18%. For the same molecule, the “Population Normal (%)” value [2] was 100%, the “Population Pyknosed Nuclei (%)” value [2] was 26.75% and 13.45% and the “Population Tubulin-Different-Phenotype (%)” value [2] was 14.29% and 18.26%. For the same molecule, the “Total Cell Count” value [2] was 228 and 290, the “Population Apoptotic (%)” value [3] was 13.16% and 10.71% and the “Population Fragmented Nuclei (%)” value [3] was 6.63% and 3.19%. The “Population Healthy Nuclei (%)” value [3] was 72.38% and 85.66%, the “Population Hoechst High Intensity Objects (%)” value [3] was 0% and the “Population Membrane Permeable-Phenotype (%)” value [3] was 0% and 2.79%. The “Population Mitochondria Different-Phenotype (%)” value [3] was 9.92% and 5.12%, the “Population Mitotic Cells (%)” value [3] was 86.84% and 89.29% and the “Population Normal (%)” value [3] was 100%. The “Population Pyknosed Nuclei (%)” value [3] was 20.99% and 11.16%, the “Population Tubulin-Different-Phenotype (%)” value [3] was 17.56% and 14.88% and the “Total Cell Count” value [3] was 181 and 251. For the same molecule, the “Population Apoptotic (%)” value [4] was 17.74% and 18.92%, the “Population Fragmented Nuclei (%)” value [4] was 9.16% and 7.39% and the “Population Healthy Nuclei (%)” value [4] was 68.13% and 79.58%. The “Population Hoechst High Intensity Objects (%)” value [4] was 0%, the “Population Membrane Permeable-Phenotype (%)” value [4] was 2.15% and 2.21% and the “Population Mitochondria Different-Phenotype (%)” value [4] was 5.38% and 4.42%. The “Population Mitotic Cells (%)” value [4] was 82.26% and 81.08%, the “Population Normal (%)” value [4] was 100% and the “Population Pyknosed Nuclei (%)” value [4] was 22.71% and 13.03%. For the same molecule, the “Population Tubulin-Different-Phenotype (%)” value [4] was 19.89% and 17.7%, the “Total Cell Count” value [4] was 273 and 284 and the “Population Apoptotic (%)” value [5] was 30.77% and 40%. For the same molecule, the “Population Fragmented Nuclei (%)” value [5] was 9.57% and 5.1%, the “Population Healthy Nuclei (%)” value [5] was 84.21% and 89.02% and the “Population Hoechst High Intensity Objects (%)” value [5] was 0%. The “Population Membrane Permeable-Phenotype (%)” value [5] was 0.57% and 3.52%, the “Population Mitotic Cells (%)” value [5] was 69.23% and 60% and the “Population Normal (%)” value [5] was 100%. The “Population Pyknosed Nuclei (%)” value [5] was 6.22% and 5.88%, the “Population Tubulin-Different-Phenotype (%)” value [5] was 6.82% and 14.54% and the “Total Cell Count” value [5] was 209 and 255. For the same molecule, the “Population Apoptotic (%)” value [6] was 15.38% and 35.29%, the “Population Fragmented Nuclei (%)” value [6] was 6.34% and 8.95% and the “Population Healthy Nuclei (%)” value [6] was 88.81% and 85.62%. For the same molecule, the “Population Hoechst High Intensity Objects (%)” value [6] was 0%, the “Population Membrane Permeable-Phenotype (%)” value [6] was 0.84% and 4.1% and the “Population Mitochondria Different-Phenotype (%)” value [6] was 6.72% and 1.87%. For the same molecule, the “Population Mitotic Cells (%)” value [6] was 84.62% and 64.71%, the “Population Normal (%)” value [6] was 100% and the “Population Pyknosed Nuclei (%)” value [6] was 4.85% and 5.43%. For the same molecule, the “Population Tubulin-Different-Phenotype (%)” value [6] was 7.56% and 19.4% and the “Total Cell Count” value [6] was 268 and 313.
